Values joined by “and” are separate entries in the source; they are usually repeats but may differ in a detail not shown here. Equal values may be shown once.
Assays:
[1] = molecular target: D(2) dopamine receptor (Rattus norvegicus) (UniProt P61169); experiment: In vivo antagonism activity against D2 receptor was measured as stereotypy in rat when administered subcutaneously; format: functional, organism-based
Procedure, shortened: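 Male Long Evans rats (275 g) were dosed sc in dilute aqueous HCl (pH 4.5-5.5) 30 min before apomorphine (1 mg/kg sc).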

[2] = molecular target: D(2) dopamine receptor (Canis lupus familiaris) (UniProt Q9GJU1); experiment: In vivo antagonism activity against dopamine D2 receptor was measured as emesis in dog when administered subcutaneously; format: functional, organism-based
D(2) dopamine receptor (Canis lupus familiaris), sequence (Q9GJU1 whole entry): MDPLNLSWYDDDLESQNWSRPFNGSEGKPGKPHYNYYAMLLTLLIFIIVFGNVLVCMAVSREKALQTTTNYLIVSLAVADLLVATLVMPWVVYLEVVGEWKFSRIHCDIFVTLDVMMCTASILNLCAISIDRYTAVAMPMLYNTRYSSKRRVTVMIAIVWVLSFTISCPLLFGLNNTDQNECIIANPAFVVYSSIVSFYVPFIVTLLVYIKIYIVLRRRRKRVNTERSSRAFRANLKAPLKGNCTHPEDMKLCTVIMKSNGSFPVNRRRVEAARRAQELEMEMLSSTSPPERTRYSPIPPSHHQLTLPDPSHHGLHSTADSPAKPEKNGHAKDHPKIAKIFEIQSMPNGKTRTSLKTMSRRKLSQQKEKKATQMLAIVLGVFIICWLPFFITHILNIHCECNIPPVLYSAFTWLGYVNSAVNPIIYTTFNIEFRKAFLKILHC

[3] = tested on: Canis familiaris; experiment: In vivo antagonism of cisplatin-induced emesis in dog measured as percentage protection for twice the dose of 0.3 mg/kg in 2 dogs; format: functional, Canis lupus familiaris
Procedure, shortened: (§1)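 Nonfasted mature male or female beagles were dosed sc twice, 30 min before and 120 min after cisplatin (3 mg/kg iv; 3 mg/mL in warm 0.9% saline, used immediately). Emesis was observed up to 5 h; events within 2 min counted as one episode. Results were given as mean emetic episodes and % protection versus a dynamic control (historical and concurrent saline means pooled). t test versus saline.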

[4] = tested on: Canis familiaris; experiment: In vivo antagonism of cisplatin-induced emesis in dog measured as emetic episodes, twice the dose of 0.3 mg/kg in 2 dogs; format: functional, Canis lupus familiaris; procedure, shortened: as §1
[5] = molecular target: D(2) dopamine receptor (Rattus norvegicus) (UniProt P61169); experiment: In vivo antagonistic activity against dopamine D2 receptor was measured as catalepsy in rat when administered subcutaneously; format: functional, organism-based
Procedure, shortened: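 Male Long Evans rats (275 g) received graded sc doses in dilute aqueous HCl (pH 4.5-5.5). They were observed 180 min for catalepsy, scored when the animal stayed stationary ≥15 s on a four-cork template.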

[6] = molecular target: D(2) dopamine receptor (Rattus norvegicus, UniProt P61169); experiment: In vitro antagonistic activity against Dopamine receptor D2 was evaluated for the inhibition of [3H]spiperone binding
D(2) dopamine receptor, sequence (P61169 whole entry): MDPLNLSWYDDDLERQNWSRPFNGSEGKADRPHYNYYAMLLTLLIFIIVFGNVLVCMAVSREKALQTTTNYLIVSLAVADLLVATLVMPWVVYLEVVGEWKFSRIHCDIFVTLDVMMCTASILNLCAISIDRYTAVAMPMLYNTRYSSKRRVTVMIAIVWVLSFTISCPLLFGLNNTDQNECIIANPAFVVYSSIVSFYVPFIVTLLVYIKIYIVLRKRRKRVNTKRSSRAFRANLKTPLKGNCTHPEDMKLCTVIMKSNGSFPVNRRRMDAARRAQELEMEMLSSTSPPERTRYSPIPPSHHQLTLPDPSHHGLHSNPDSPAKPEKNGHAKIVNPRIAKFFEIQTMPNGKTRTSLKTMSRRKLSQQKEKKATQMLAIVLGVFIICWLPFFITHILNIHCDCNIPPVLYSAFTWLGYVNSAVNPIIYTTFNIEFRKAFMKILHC
Procedure, shortened: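 Rat striatal membranes were prepared by differential centrifugation in 50 mM Tris pH 7.4 at 4 °C. Membrane protein (10 mg) was incubated 15 min at 37 °C with 0.1 nM [3H]spiperone and varying competitor concentrations. Buffer: 50 mM Tris HCl pH 7.5, 0.1% ascorbic acid, pargyline, 120 mM NaCl, 5 mM KCl, 2 mM CaCl2, 1 mM MgCl2. (+)-Butaclamol defined nonspecific binding. Bound ligand was collected by filtration and scintillation counted. IC50 by log-logit regression.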

[7] = tested on: Mustela putorius furo; experiment: In vitro antagonism of cisplatin-induced emesis in ferret measured as percentage protection for twice the dose of 1 mg/kg and in 3 ferrets; format: functional; conditions: in the assay text read “In vivo” for “In vitro”
Procedure, shortened: (§2)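 Nonfasted castrated male Fitch ferrets (1–1.5 kg) had jugular catheters implanted ≥48 h earlier under anesthesia. Compounds or saline were given iv twice, 5 min before and 90 min after cisplatin (12 mg/kg iv; 12 mg/mL in warm 0.9% saline). Emesis was observed up to 4 h; events within 1 min counted as one episode. Results were given as mean emetic episodes and % protection versus a pooled historical/concurrent control. t test versus saline.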

[8] = tested on: Mustela putorius furo; experiment: In vivo antagonism of cisplatin-induced emesis in ferret measured as emetic episodes, twice the dose of 1 mg/kg and in 3 ferrets; format: functional; procedure, shortened: as §2
[9] = tested on: Mustela putorius furo; experiment: In vivo antagonism of cisplatin-induced emesis in ferret measured as percentage protection for twice the dose of 1 mg/kg and in 3 ferrets; format: functional; conditions: 1 mg/kg; procedure, shortened: as §2
[10] = tested on: Canis familiaris; experiment: In vivo antagonism of cisplatin-induced emesis in dog measured as percentage protection for twice the dose of 1 mg/kg in 2 dogs; format: functional, Canis lupus familiaris; conditions: 1 mg/kg; procedure, shortened: as §1
[11] = tested on: Canis familiaris; experiment: In vivo antagonism of cisplatin-induced emesis in dog measured as emetic episodes, twice the dose of 1 mg/kg in 2 dogs; format: functional, Canis lupus familiaris; conditions: 1 mg/kg; procedure, shortened: as §1
[12] = tested on: Mustela putorius furo; experiment: In vivo antagonism of cisplatin-induced emesis in ferret measured as emetic episodes, twice the dose of 0.3 mg/kg and in 3 ferrets; format: functional; conditions: in the assay text read “in 2 ferrets” for “in 3 ferrets”; procedure, shortened: as §2
[13] = tested on: Mustela putorius furo; experiment: in vivo antagonism of cisplatin-induced emesis in ferret measured as emetic episodes, twice the dose of 0.3 mg/kg and in 3 ferrets; format: functional
Procedure, shortened: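 Nonfasted castrated male Fitch ferrets (1–1.5 kg) carried jugular vein catheters implanted at least 48 h earlier under general anesthesia. Test compound or saline was given iv twice, 5 min before and 90 min after cisplatin (12 mg/kg iv; 12 mg/mL in warm saline). Emesis was watched for 4 h, with events within 1 min counted as one episode. % protection is relative to a pooled historical-plus-concurrent control, with t test versus saline.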

[14] = tested on: Canis familiaris; experiment: Protection against cisplatin-induced emesis in dog measured as percentage protection for twice the dose of 2.5 mg/kg and in 4 dogs(2 protected); format: functional, Canis lupus familiaris
[15] = tested on: Canis familiaris; experiment: Protection against cisplatin-induced emesis in dog measured as percentage protection for twice the dose of 0.8 mg/kg and in 3 dogs(1 protected); format: functional, Canis lupus familiaris
[16] = tested on: Canis familiaris; experiment: […] cisplatin-induced emesis in dog was measured for as stereotypy when administered iv twice daily; format: functional; conditions: Canis lupus familiaris
[17] = tested on: Mustela putorius furo; experiment: In vivo antagonism of cisplatin-induced emesis in ferret measured as percentage protection for twice the dose of 0.8 mg/kg in 5 ferrets; format: functional; procedure, shortened: as §2
[18] = tested on: Canis familiaris; experiment: (§3) In vivo antagonism of cisplatin-induced emesis in dog measured as emetic episodes, twice the dose of 0.8 mg/kg in 3 dogs; format: functional, Canis lupus familiaris; procedure, shortened: as §1
[19] = tested on: Mustela putorius furo; experiment: In vivo antagonism of cisplatin-induced emesis in ferret measured as percentage protection for twice the dose of 0.2 mg/kg in 4 ferrets; format: functional; procedure, shortened: as §2
[20] = tested on: Mustela putorius furo; experiment: antagonism of cisplatin-induced emesis in ferret measured when administered intravenously twice daily; conditions: iv
[21] = tested on: Mustela putorius furo; experiment: In vivo antagonism of cisplatin-induced emesis in ferret measured as emetic episodes, twice the dose of 2.5 mg/kg in 5 ferrets; format: functional; procedure, shortened: as §2
[22] = tested on: Canis familiaris; experiment: In vivo antagonism of cisplatin-induced emesis in dog measured as percentage protection for twice the dose of 0.2 mg/kg in 4 dogs; format: functional, Canis lupus familiaris; procedure, shortened: as §1
[23] = tested on: Canis familiaris; experiment: (§4) In vivo antagonism of cisplatin-induced emesis in dog measured as emetic episodes, twice the dose of 0.2 mg/kg in 4 dogs; format: functional, Canis lupus familiaris; procedure, shortened: as §1
[24] = tested on: Mustela putorius furo; experiment: In vivo antagonism of cisplatin-induced emesis in ferret measured as emetic episodes, twice the dose of 0.8 mg/kg in 5 ferrets; format: functional; procedure, shortened: as §2
[25] = tested on: Canis familiaris; experiment: Protection against cisplatin-induced emesis in dog measured as percentage protection for twice the dose of 0.2 mg/kg; format: functional, Canis lupus familiaris
[26] = tested on: Canis familiaris; experiment: In vivo antagonism of cisplatin-induced emesis in dog measured as percentage protection for twice the dose of 0.8 mg/kg in 3 dogs; format: functional, Canis lupus familiaris; procedure, shortened: as §1
[27] = tested on: Mustela putorius furo; experiment: (§5) In vivo antagonism of cisplatin-induced emesis in ferret measured as percentage protection for twice the dose of 2.5 mg/kg in 5 ferrets; format: functional; procedure, shortened: as §2
[28] = tested on: Canis familiaris; experiment: as §4; format: functional, Canis lupus familiaris; procedure, shortened: as §1; remark: listed apart in the source
[29] = tested on: Mustela putorius furo; experiment: as §5; format: functional; procedure, shortened: as §2; remark: listed apart in the source
[30] = tested on: Mustela putorius furo; experiment: In vivo antagonism of cisplatin-induced emesis in ferret measured as emetic episodes, twice the dose of 0.2 mg/kg in 4 ferrets; format: functional; procedure, shortened: as §2
[31] = tested on: Canis familiaris; experiment: (§6) In vivo antagonism of cisplatin-induced emesis in dog measured as emetic episodes, twice the dose of 2.5 mg/kg in 4 dogs; format: functional, Canis lupus familiaris; procedure, shortened: as §1
[32] = tested on: Canis familiaris; experiment: In vivo antagonism of cisplatin-induced emesis in dog measured as percentage protection for twice the dose of 2.5 mg/kg in 4 dogs; format: functional, Canis lupus familiaris; procedure, shortened: as §1
[33] = tested on: Canis familiaris; experiment: as §6; format: functional, Canis lupus familiaris; procedure, shortened: as §1; remark: listed apart in the source
[34] = tested on: Canis familiaris; experiment: as §3; format: functional, Canis lupus familiaris; procedure, shortened: as §1; remark: listed apart in the source

D(2) dopamine receptor (Rattus norvegicus), sequence (P61169 whole entry): as above

With CCN(CC)CCNC(=O)c1cc(Cl)c(N)cc1OC(C)(C)C(C)=O the ED50 [1] was over 40 mg/kg, the ED50 [2] was over 3 mg/kg and the Protection [3] was 77%. For the same compound, the Emetic episodes [4] was 2.7, the ED50 [5] was over 40 mg/kg and the IC50 [6] was over 1000 nM. It also gave a Protection [7] of 62% and an Emetic episodes [8] of 2.7.

CCN(CC)CCNC(=O)c1cc(Cl)c(N)cc1OC[C@@H](C)O (stereo in doubt; 8e) was tested, and the Protection [9] was 73%, the Protection ([3]; 0.3 mg/kg) was 45% and the Emetic episodes ([4]; 0.3 mg/kg) was 6.5. For the same compound, the IC50 [6] was over 1000 nM, the Protection [10] was 92% and the Emetic episodes [11] was 1. The Emetic episodes ([8]; 1 mg/kg) was 2, the Protection [12] was 18% and the Emetic episodes [13] was 6.

In the case of CCN(CC)CCNC(=O)c1cc(Cl)c(N)cc1OC [METOCLOPRAMIDE], the ED50 [1] is reported as 4 mg/kg, the Protection [14] is reported as 92% and the Protection [15] is reported as 92%. For the same compound, the ED50 [2] was 0.36 mg/kg, the ED50 [16] was 0.18 mg/kg and the Protection [17] was 73% and 66%. The Emetic episodes [18] was 1, the Protection [19] was 22% and 21% and the ED50 [20] was 0.53 mg/kg. The Emetic episodes [21] was 0.6, the Protection [22] was 58% and the Emetic episodes [23] was 5. The Emetic episodes [24] was 2.4, the ED50 [5] was 26 mg/kg and the Protection [25] was 58%. The Protection [26] was 92%, the Protection [27] was 90% and the Emetic episodes [28] was 5. It also gave a Protection [29] of 91%, an Emetic episodes [30] of 5.5 and an Emetic episodes [31] of 1. For the same compound, the Protection [32] was 92%, the Emetic episodes [33] was 1 and the Emetic episodes [34] was 1.

Source: ChEMBL document CHEMBL1124174, “Substituted benzamides. 1. Potential nondopaminergic antagonists of chemotherapy-induced nausea and emesis” (J Med Chem, 1988)
